This passage reports GFP response vs DMSO, GFP response relative to DMSO and GFP response, % of DMSO results from PubChem BioAssay.

Assay [1] in a line: hit retest on RPL19A-GFP reporter strain – cell-based, S. cerevisiae, flow cytometry, cherry picks, mother/daughter gates, confirmation (AID 2270;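 active = GFP response below 50% of the DMSO control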). The note with it: 3 h, at 10 µM, stronger effect = lower value, 100 = same GFP as DMSO wells. (In general: In flow cytometry, cells or beads pass a laser one at a time.)
Assay [2] in a line: yeast TOR pathway reporter LAP4-GFP change – cell-based, cherry picks, flow cytometry, mother/daughter gates, confirmation (AID 2271;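 active = GFP response above 150% of the DMSO control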;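 also: ratio of sample to DMSO plate mean so 100% equals DMSO level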). The note with it: S. cerevisiae LAP4-GFP strain, 3 h, at 10 µM, stronger effect = higher value, 100 means same as DMSO control. Put shortly: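 System: GFP-fusion yeast strain | Input: Yeast cells seeded at OD600 of 0.2 | Technique: HT flow cytometry, GFP fluorescence channel | Read-out: % GFP response vs DMSO | Dosing: Single test-compound dose, 10 µM final | Controls: Positive rapamycin (400 ng/mL), negative DMSO | Times: 3 h treatment at 30 °C with rotation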

A short description of assay [3]: TOR pathway reporter MEP2-GFP, retest of hits – S. cerevisiae, flow cytometry GFP, cherry picks, confirmation (AID 2272;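 active = GFP response above 150% of the DMSO control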;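 also: ratio of well signal to plate DMSO mean so 100% equals DMSO level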). As to conditions: S. cerevisiae MEP2-GFP strain, 3 h, at 10 µM, stronger effect = higher value.
Assay [4] in a line: yeast AGP1-GFP fluorescence change, single-dose – cell-based, flow cytometry, S. cerevisiae, cherry picks, confirmation (AID 2273).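 Also: median GFP channel fluorescence over the whole cell population gate.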 As to conditions: S. cerevisiae AGP1-GFP strain, 3 h, at 10 µM.
The nature of assay [5]: TOR pathway CIT2 reporter hit retest – S. cerevisiae, GFP fusion, cherry picks, mother/daughter gates, confirmation (AID 2274). The note with it: S. cerevisiae CIT2-GFP strain, flow cytometry, 3 h, at 10 µM, stronger effect = higher value.
Where [6] appears, read: measured here: daughter cell gate.
The mark [7] stands for this setting: measured here: mother cell gate.
The mark [8] stands for this setting: measured here: daughter cell gate response.
[9] abbreviates: measured here: mother cell gate response.

Molecules are shown by their SMILES. Calls of active or inactive are those of the source.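 The calls were made as follows, unless noted: active = GFP response above 150% of the DMSO level; inconclusive = fewer than 70 events counted for a yeast strain; inactive = the rest.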

`CCc1ccc(C(=O)COC(=O)c2n[nH]c3ccccc23)cc1`: the GFP response vs DMSO is 95.8% (inactive) in assay [1], 97.3% in assay [1] (setting [6]), 94% in assay [1] (setting [7]) and 101% (inactive) in assay [3]. In addition, the GFP response relative to DMSO in assay [2] was 102% (inactive); in assay [2] (setting [8]) it was 101%; in assay [2] (setting [9]) it was 104%. Further, the GFP response, % of DMSO was 101% (inactive) in assay [4], 101% (inactive) in assay [5], 97.6% in assay [5] (setting [6]) and 102% in assay [5] (setting [7]).
As for `CNC(=O)/C(C#N)=C/c1c(N(Cc2ccccc2)Cc2ccccc2)nc2ccccn2c1=O`, the GFP response vs DMSO in assay [1] is 97.3% (inactive); in assay [1] (setting [6]), 98.1%; in assay [1] (setting [7]) it was 96.9%; in assay [3] it was 93.1% (inactive). The values for the GFP response relative to DMSO in assay [2], in assay [2] (setting [8]) and in assay [2] (setting [9]) were 100% (inactive), 99% and 101%, respectively. Besides, the GFP response, % of DMSO was 104% (inactive) in assay [4], 100% (inactive) in assay [5], 101% in assay [5] (setting [6]) and 99.3% in assay [5] (setting [7]).
`Cc1cc(N2CCCCC2)n2ncc(-c3ccccc3)c2n1`: the GFP response vs DMSO in assay [1] was 97.6% (inactive); in assay [1] (setting [6]), 97.3%; in assay [1] (setting [7]) it was 98.4%; in assay [3], 95.7% (inactive). For the same molecule, the figures for the GFP response relative to DMSO in assay [2], in assay [2] (setting [8]) and in assay [2] (setting [9]) were 102% (inactive), 106% and 102%, respectively. The GFP response, % of DMSO was 95.2% (inactive) in assay [4], 104% (inactive) in assay [5], 103% in assay [5] (setting [6]) and 103% in assay [5] (setting [7]).
With `Clc1cccc(Cn2ncc3ccccc32)c1`, the GFP response vs DMSO was 95% (inactive) in assay [1], 95.1% in assay [1] (setting [6]), 94.9% in assay [1] (setting [7]) and 92% (inactive) in assay [3]. In addition, the figures for the GFP response relative to DMSO in assay [2], in assay [2] (setting [8]) and in assay [2] (setting [9]) were 103% (inactive), 102% and 103%, respectively. For the same molecule, the GFP response, % of DMSO in assay [4] is 94.1% (inactive); in assay [5], 95.5% (inactive); in assay [5] (setting [6]), 95.4%; in assay [5] (setting [7]) it was 95%.
On to `CCOC(=O)Cn1cc(/C=C/[N+](=O)[O-])c2ccccc21`, for which the GFP response vs DMSO in assay [1] is 95.8% (inactive); in assay [1] (setting [6]), 92.7%; in assay [1] (setting [7]), 93.5%; in assay [3], 99.3% (inactive). Also, the results for the GFP response relative to DMSO in assay [2], in assay [2] (setting [8]) and in assay [2] (setting [9]) were 160% (active), 153% and 157%, respectively. The GFP response, % of DMSO in assay [4] was 95% (inactive); in assay [5] it was 88.9% (inactive); in assay [5] (setting [6]), 92.3%; in assay [5] (setting [7]), 83.7%.
Take `CC(C)NC(=O)c1ccccc1-c1nc(-c2ccccc2Cl)no1`: the GFP response vs DMSO is 97.2% (inactive) in assay [1], 96.7% in assay [1] (setting [6]), 98% in assay [1] (setting [7]) and 97.8% (inactive) in assay [3]. The GFP response relative to DMSO in assay [2] was 107% (inactive); in assay [2] (setting [8]), 103%; in assay [2] (setting [9]), 108%. In addition, the GFP response, % of DMSO in assay [4] is 98.5% (inactive); in assay [5] it was 91.3% (inactive); in assay [5] (setting [6]), 93.2%; in assay [5] (setting [7]), 90.2%.
As for `COc1ccc2ccccc2c1/C=N/Nc1cccc(C(=O)O)c1`, the GFP response vs DMSO was 99.4% (inactive) in assay [1], 98.6% in assay [1] (setting [6]), 100% in assay [1] (setting [7]) and 105% (inactive) in assay [3]. The GFP response relative to DMSO is 98.2% (inactive) in assay [2], 99.1% in assay [2] (setting [8]) and 98.4% in assay [2] (setting [9]). Also, the GFP response, % of DMSO in assay [4] is 102% (inactive); in assay [5], 103% (inactive); in assay [5] (setting [6]), 101%; in assay [5] (setting [7]), 102%.
Consider `COc1cccc(NC(=O)Nc2ccc3c(c2)nnn3C)c1`, for which the GFP response vs DMSO in assay [1] is 97.8% (inactive); in assay [1] (setting [6]), 98.1%; in assay [1] (setting [7]) it was 96.9%; in assay [3], 100% (inactive). For the same molecule, the figures for the GFP response relative to DMSO in assay [2], in assay [2] (setting [8]) and in assay [2] (setting [9]) were 103% (inactive), 102% and 104%, respectively. The GFP response, % of DMSO was 97.2% (inactive) in assay [4], 101% (inactive) in assay [5], 103% in assay [5] (setting [6]) and 101% in assay [5] (setting [7]).
With `Cc1ccc(CCN2CC(C(=O)NCCCN(C)Cc3ccccc3)CC2=O)cc1` (configuration not stated), the GFP response vs DMSO was 99.1% (inactive) in assay [1], 99.3% in assay [1] (setting [6]), 98% in assay [1] (setting [7]) and 101% (inactive) in assay [3]. For the same molecule, the GFP response relative to DMSO is 101% (inactive) in assay [2], 104% in assay [2] (setting [8]) and 100% in assay [2] (setting [9]). Further, the GFP response, % of DMSO in assay [4] is 103% (inactive); in assay [5], 98.6% (inactive); in assay [5] (setting [6]), 103%; in assay [5] (setting [7]) it was 96%.
For the molecule `CCOC(=O)CSC1=NC(=O)/C(=C/c2ccc(Br)cc2)S1`, the GFP response vs DMSO is 96.3% (inactive) in assay [1], 86.3% in assay [1] (setting [6]), 92.8% in assay [1] (setting [7]) and 98.8% (inactive) in assay [3]. Besides, the GFP response relative to DMSO was 161% (active) in assay [2], 136% in assay [2] (setting [8]) and 170% in assay [2] (setting [9]). Also, the GFP response, % of DMSO in assay [4] is 103% (inactive); in assay [5], 83.5% (inactive); in assay [5] (setting [6]) it was 77.8%; in assay [5] (setting [7]), 79.8%.
For the molecule `COc1ccc(NS(=O)(=O)c2cccc3ccccc23)cc1`, the GFP response vs DMSO was 99.4% (inactive) in assay [1], 99.6% in assay [1] (setting [6]), 99.2% in assay [1] (setting [7]) and 102% (inactive) in assay [3]. The GFP response relative to DMSO in assay [2] is 97.9% (inactive); in assay [2] (setting [8]) it was 97.6%; in assay [2] (setting [9]), 97.2%. Further, the GFP response, % of DMSO was 101% (inactive) in assay [4], 99.7% (inactive) in assay [5], 99.1% in assay [5] (setting [6]) and 98.5% in assay [5] (setting [7]).
As for `COc1cc(NC(C)=O)ccc1NC(=O)c1cc2ccccc2o1`, the GFP response vs DMSO in assay [1] was 99% (inactive); in assay [1] (setting [6]) it was 97.8%; in assay [1] (setting [7]), 98.2%; in assay [3], 100% (inactive). In addition, the GFP response relative to DMSO in assay [2] is 95% (inactive); in assay [2] (setting [8]), 97.2%; in assay [2] (setting [9]), 96.2%. For the same molecule, the GFP response, % of DMSO is 102% (inactive) in assay [4], 100% (inactive) in assay [5], 98.1% in assay [5] (setting [6]) and 101% in assay [5] (setting [7]).
Consider `O=C(Cc1ccc(Cl)cc1)Nc1ccc(Br)cn1`, for which the GFP response vs DMSO in assay [1] is 103% (inactive); in assay [1] (setting [6]) it was 100%; in assay [1] (setting [7]) it was 103%; in assay [3] it was 118% (inactive). Further, the GFP response relative to DMSO in assay [2] is 108% (inactive); in assay [2] (setting [8]), 106%; in assay [2] (setting [9]), 111%. The GFP response, % of DMSO in assay [4] was 113% (inactive); in assay [5] it was 105% (inactive); in assay [5] (setting [6]), 112%; in assay [5] (setting [7]) it was 99.3%.
For `CC(C)c1ccc2c(c1)C1(NN=C(c3ccccc3)S1)C(=O)N2` (configuration not stated), the GFP response vs DMSO is 105% (inactive) in assay [1], 107% in assay [1] (setting [6]), 104% in assay [1] (setting [7]) and 100% (inactive) in assay [3]. Also, the GFP response relative to DMSO was 96.2% (inactive) in assay [2], 95.6% in assay [2] (setting [8]) and 98.3% in assay [2] (setting [9]). Also, the GFP response, % of DMSO in assay [4] is 95.7% (inactive); in assay [5], 91.3% (inactive); in assay [5] (setting [6]), 96.5%; in assay [5] (setting [7]) it was 88%.
As to `COc1ccc(-c2noc(-c3cccc(Cl)c3)n2)cc1OC`, the GFP response vs DMSO in assay [1] is 98% (inactive); in assay [1] (setting [6]) it was 97.3%; in assay [1] (setting [7]) it was 97.6%; in assay [3], 102% (inactive). Also, the GFP response relative to DMSO was 102% (inactive) in assay [2], 101% in assay [2] (setting [8]) and 101% in assay [2] (setting [9]). Besides, the GFP response, % of DMSO is 96.2% (inactive) in assay [4], 99.3% (inactive) in assay [5], 102% in assay [5] (setting [6]) and 96.8% in assay [5] (setting [7]).
As to `c1ccc2oc(SCc3nc4ccccc4s3)nc2c1`, the GFP response vs DMSO in assay [1] is 99% (inactive); in assay [1] (setting [6]), 98.9%; in assay [1] (setting [7]), 98.9%; in assay [3], 98.3% (inactive). Also, the GFP response relative to DMSO in assay [2] is 106% (inactive); in assay [2] (setting [8]), 104%; in assay [2] (setting [9]), 106%. Moreover, the GFP response, % of DMSO in assay [4] is 95% (inactive); in assay [5] it was 99.7% (inactive); in assay [5] (setting [6]) it was 99.1%; in assay [5] (setting [7]), 99.7%.
For the molecule `COC(=O)Nc1ccc2c(c1)N(C(=O)CCN1CCN3CCCC3C1)c1ccccc1CC2` (configuration not stated), the GFP response vs DMSO is 102% (inactive) in assay [1], 101% in assay [1] (setting [6]), 102% in assay [1] (setting [7]) and 104% (inactive) in assay [3]. Also, the GFP response relative to DMSO in assay [2] was 96.2% (inactive); in assay [2] (setting [8]), 97.2%; in assay [2] (setting [9]) it was 99.3%. Also, the GFP response, % of DMSO in assay [4] is 106% (inactive); in assay [5] it was 104% (inactive); in assay [5] (setting [6]), 99.7%; in assay [5] (setting [7]), 105%.
